ChEMBL document CHEMBL1151832, “Structure elucidation at the nanomole scale. 1. Trisoxazole macrolides and thiazole-containing cyclic peptides from the nudibranch Hexabranchus sanguineus” (2009)
In brackets after ≈: the same amount, converted by molar mass. Activity calls are given as the source filed them. The rule behind the calls is not given here.

Assays:
Candida albicans [1] = experiment: Antifungal activity against Candida albicans ATCC 14503 by broth microdilution method; format: functional
Procedure, shortened: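 C. albicans reference strain grown on Sabouraud dextrose agar at 30 °C for 24 h. NCCLS broth microdilution: 2-fold serial dilutions from DMSO stocks in RPMI-1640 buffered to pH 7.0 with 0.165 M MOPS. Final concentrations 0.062–64 µg/mL; amphotericin B control 0.0078–8 µg/mL. Tested in replicate; growth read as OD 600 nm; MIC = lowest concentration giving ≥90% growth inhibition.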

Nakaseomyces glabratus = experiment: Antifungal activity against Candida glabrata clinical isolate by broth microdilution method; format: functional
Procedure, shortened: (§1)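 Isolates were maintained on Sabouraud dextrose agar at 30 °C, for 24 h (Candida) or 48 h (C. neoformans). Testing followed the NCCLS broth microdilution method, using 2-fold serial dilutions from DMSO stocks in RPMI-1640 buffered to pH 7.0 with 0.165 M MOPS. Final concentrations were 0.062–64 µg/mL, with amphotericin B as positive control. Replicates were run, and growth was read by OD600. MIC was the lowest concentration giving ≥90% inhibition.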

Cryptococcus neoformans = experiment: Antifungal activity against Cryptococcus neoformans var. grubii clinical isolate by broth microdilution method; format: functional
Procedure, shortened: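 Clinical isolate maintained on Sabouraud dextrose agar, 30 °C, 48 h. Susceptibility by NCCLS broth microdilution in RPMI-1640 with 0.165 M MOPS (pH 7.0), using 2-fold dilutions from DMSO stocks spanning 0.062–64 µg/mL final (amphotericin B control 0.0078–8 µg/mL). Replicate wells per run; OD 600 nm read-out; MIC endpoint is the lowest concentration with complete (≥90%) inhibition.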

Pichia kudriavzevii = experiment: Antifungal activity against fluconazole-resistant Candida krusei clinical isolate by broth microdilution method; format: functional, organism-based; procedure, shortened: as §1
Candida albicans [2] = experiment: Antifungal activity against fluconazole-resistant Candida albicans isolate 96-489 by broth microdilution method
Cryptococcus gattii = experiment: Antifungal activity against Cryptococcus neoformans var. gattii clinical isolate by broth microdilution method; format: functional, organism-based; settings: Cryptococcus bacillisporus; procedure, shortened: as §1
Candida albicans [3] = experiment: Antifungal activity against fluconazole-resistant Candida albicans isolate UCDFR1 by broth microdilution method; format: functional, organism-based; procedure, shortened: as §1

SMILES | MIC (Candida albicans [1]) | MIC (Nakaseomyces glabratus) | MIC (Cryptococcus neoformans) | MIC (Pichia kudriavzevii) | MIC (Candida albicans [2]) | MIC (Cryptococcus gattii) | MIC (Candida albicans [3])
CO[C@H]([C@H](C)/C=C/N(C)C=O)[C@@H](C)C(=O)CC[C@H](C)[C@H](C[C@@H]1OC(=O)C[C@@H](O)CCC[C@H](O)[C@H](C)[C@H](OC)c2coc(n2)-c2coc(n2)-c2coc(n2)/C=C/CC[C@H]1C)OC | 0.25 µg/mL (≈ 0.292 µM) | 0.125 µg/mL (≈ 0.146 µM) | 0.5 µg/mL (≈ 0.585 µM) | – | – | – | –
CO[C@H]([C@H](C)/C=C/N(C)C=O)[C@@H](C)C(=O)CC[C@H](C)[C@H](C[C@@H]1OC(=O)C[C@@H](OC(N)=O)C[C@H](C)C[C@H](O)[C@H](C)[C@@H](O)c2coc(n2)-c2coc(n2)-c2coc(n2)/C=C/C[C@H](O)[C@H]1C)OC [9-O-DESMETHYL KABIRAMIDE B] | 2 µg/mL (≈ 2.19 µM) | 1 µg/mL (≈ 1.09 µM) | 2 µg/mL (≈ 2.19 µM) | inactive | inactive | inactive | inactive
C[C@@H]1[C@H](O)[C@@H](C)/C=C/C=C/C=C/C=C/C=C/C=C/C=C/[C@H](O[C@@H]2O[C@H](C)[C@@H](O)[C@H](N)[C@@H]2O)C[C@@H]2O[C@](O)(C[C@@H](O)C[C@@H](O)[C@H](O)CC[C@@H](O)C[C@@H](O)CC(=O)O[C@H]1C)C[C@H](O)[C@H]2C(=O)O [AMPHOTERICIN B] | 0.016 µg/mL (≈ 0.0173 µM) | 0.25 µg/mL (≈ 0.271 µM) | 0.016 µg/mL (≈ 0.0173 µM) | – | – | – | –
CO[C@H]([C@H](C)/C=C/N(C)C=O)[C@@H](C)C(=O)CC[C@H](C)[C@H](C[C@@H]1OC(=O)C[C@@H](OC(N)=O)C[C@H](C)C[C@H](O)[C@H](C)[C@@H](OC)c2coc(n2)-c2coc(n2)-c2coc(n2)/C=C/C[C@H](O)[C@H]1C)OC [KABIRAMIDE B] | 0.5 µg/mL (≈ 0.539 µM) | 0.5 µg/mL (≈ 0.539 µM) | 1 µg/mL (≈ 1.08 µM) | – | – | – | –
CO[C@H]([C@H](C)/C=C/N(C)C=O)[C@@H](C)C(=O)CC[C@H](C)[C@H](C[C@@H]1OC(=O)C[C@@H](OC(N)=O)C[C@H](C)C[C@H](O)[C@H](C)[C@@H](OC)c2coc(n2)-c2coc(n2)-c2coc(n2)/C=C/C[C@H](OC)[C@H]1C)OC [KABIRAMIDE C] | 0.016 µg/mL (≈ 0.017 µM) | 0.25 µg/mL (≈ 0.265 µM) | 0.125 µg/mL (≈ 0.133 µM) | Active | Active | Active | Active
